Test results: PubChem BioAssay AID588578 (Sanford-Burnham Center for Chemical Genomics, 2011)
Active and inactive are the calls of the source.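 Rule for the calls: active = IC50 at or below 20 µM; inactive = the rest.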

The compounds below were run against Bcl-2-like protein 1 (Homo sapiens) (UniProt Q07817) (assay: displacement of Bim BH3 peptide from Bcl-XL – biochemical, fluorescence polarization, GST-Bcl-XL, FITC-Bim, selectivity assay for Bcl-B inhibitor project, SAR follow-up (AID 588578)).
In short: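 System – bacterial GST-Bcl-XL, transmembrane tail removed · Read-out basis – IC50 from sigmoidal non-linear dose-response fit · Medium – HEPES buffer pH 7.5 with Tween-20 and TCEP · Reagent – FITC-Bim probe peptide · Compound – ten doses, twofold serial dilution · Timing – compound-protein preincubation 20 min at 4 °C, tracer 10 min at RT, dark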

Bcl-2-like protein 1 (Homo sapiens), sequence (Q07817 whole entry, looked up): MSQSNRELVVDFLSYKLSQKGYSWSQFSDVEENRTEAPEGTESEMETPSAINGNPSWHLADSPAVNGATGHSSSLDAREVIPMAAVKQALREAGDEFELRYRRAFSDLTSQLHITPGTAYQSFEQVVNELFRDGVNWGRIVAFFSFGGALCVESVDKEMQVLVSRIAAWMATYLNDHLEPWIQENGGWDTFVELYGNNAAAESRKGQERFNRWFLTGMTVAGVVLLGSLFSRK

Row | IC50 | Structure (SMILES)
1 | > 20 µM (inactive) | COc1ccc(Cn2c(=O)c3c(n4cnnc24)-c2cc(C)ccc2CC3(C)C)cc1
2 | > 20 µM (inactive) | O=c1[nH]c(CN2CCOCC2)nc2c1C1(CCCC1)Cc1ccccc1-2
3 | > 20 µM (inactive) | CC1(C)Cc2ccccc2-c2c1c(=O)n(Cc1ccccc1)c1nnnn21
4 | > 20 µM (inactive) | COc1ccc2c(c1)-c1c(c(=O)n(Cc3ccc(Cl)cc3)c3nncn13)C(C)(C)C2
5 | > 20 µM (inactive) | O=c1c2c(nc3[nH]ncn13)-c1ccccc1CC21CCCC1
6 | > 20 µM (inactive) | COc1ccc2c(c1)-c1c(c(=O)n(Cc3ccc(Cl)cc3)c3nnnn13)C1(CCCC1)C2
7 | > 20 µM (inactive) | Cc1ccc2c(c1)-c1c(c(=O)n(Cc3ccccc3)c3nncn13)C(C)(C)C2
8 | > 20 µM (inactive) | O=c1c2c(n3nnnc3n1Cc1ccc(F)cc1)-c1ccccc1CC21CCCC1
9 | > 20 µM (inactive) | O=c1c2c(-c3ccccc3)n3ncnc3nc2ccn1-c1ccccc1
10 | > 20 µM (inactive) | O=c1c2c(nc3n1CCS3)-c1ccccc1CC21CCCCC1
11 | > 20 µM (inactive) | Cn1c(=O)c2c(n3cnnc13)-c1ccccc1CC21CCCC1
12 | > 20 µM (inactive) | Cn1c(NCCO)nc2c(c1=O)C1(CCCCC1)Cc1ccccc1-2
13 | > 20 µM (inactive) | COc1ccc2c(c1)-c1c(c(=O)n(Cc3ccc(F)cc3)c3nncn13)C(C)(C)C2
14 | > 20 µM (inactive) | Cc1ccc2c(c1)-c1c(c(=O)n(Cc3ccc(F)cc3)c3nnnn13)C1(CCCCC1)C2
15 | > 20 µM (inactive) | O=C1CC(c2ccccc2F)c2c(n3ncnc3[nH]c2=O)N1 (stereo not drawn)
16 | > 20 µM (inactive) | O=C1CCCC2=C1C(c1cc(Br)ccc1F)n1ncnc1N2 (stereo not drawn)
17 | > 20 µM (inactive) | Cc1ccc2c(c1)-c1c(c(=O)n(Cc3ccc(F)cc3)c3nncn13)C1(CCCCC1)C2
18 | > 20 µM (inactive) | O=c1c2ccccc2nc2n1C1(CCCC1)Cc1ccccc1-2
19 | > 20 µM (inactive) | O=c1c2c(n3nnnc3n1Cc1ccccc1)-c1ccccc1CC21CCCC1

Row | IC50 | Structure (SMILES)
20 | > 20 µM (inactive) | CC1CC(=O)C2=C(C1)Nc1ncnn1C2c1cccnc1 (stereo not drawn)
21 | > 20 µM (inactive) | COc1ccc2c(c1)-c1c(c(=O)n(Cc3ccccc3)c3nnnn13)C1(CCCC1)C2
22 | > 20 µM (inactive) | O=c1c2c(-c3ccccc3)n3ncnc3nc2ccn1-n1cnnc1
23 | > 20 µM (inactive) | COc1ccc2c(c1)-c1c(c(=O)n(Cc3ccc(Cl)cc3)c3nncn13)C1(CCCC1)C2
24 | > 20 µM (inactive) | Cc1ccc2c(c1)-c1c(c(=O)n(Cc3ccccc3)c3nnnn13)C1(CCCCC1)C2
25 | > 20 µM (inactive) | Cc1ccc2c(c1)-c1c(c(=O)n(Cc3ccccc3)c3nncn13)C1(CCCCC1)C2
26 | > 20 µM (inactive) | O=C1CC(c2ccc(F)cc2)CC2=C1C(c1cccc(Cl)c1)n1ncnc1N2 (stereo not drawn)
27 | > 20 µM (inactive) | O=c1[nH]c(CN2CCCC2)nc2c1C1(CCCC1)Cc1ccccc1-2
28 | > 20 µM (inactive) | O=c1c2c(nc3[nH]ncn13)-c1ccccc1CC21CCCCC1
29 | > 20 µM (inactive) | CC1(C)Cc2ccccc2-c2c1c(=O)n(Cc1ccccc1)c1nncn21
30 | > 20 µM (inactive) | COc1ccc(Cn2c(=O)c3c(n4nnnc24)-c2ccccc2CC32CCCC2)cc1
31 | > 20 µM (inactive) | C=C(C)Cn1c(=O)c2c(n3nnnc13)-c1ccccc1CC21CCCC1
32 | > 20 µM (inactive) | COc1ccc2c(c1)-c1c(c(=O)n(Cc3ccccc3)c3nncn13)C(C)(C)C2
33 | > 20 µM (inactive) | Cc1ccc2c(c1)-c1c(c(=O)n(Cc3ccc(Cl)cc3)c3nnnn13)C1(CCCCC1)C2
34 | > 20 µM (inactive) | O=c1c2cnc3nc(-c4ccccc4)nn3c2ccn1CCc1cnc[nH]1
35 | > 20 µM (inactive) | CC1(C)Cc2ccccc2-c2nc3nn[nH]n3c(=O)c21
36 | > 20 µM (inactive) | O=c1c2c(n3cnnc3n1C1CCCCC1)-c1ccccc1CC21CCCCC1
37 | > 20 µM (inactive) | O=c1c2c(n3cnnc3n1Cc1ccc(Cl)cc1)-c1ccccc1CC21CCCC1
38 | > 20 µM (inactive) | O=c1c2c(n3nnnc3n1Cc1ccccc1)-c1ccccc1CC21CCCCC1

Row | IC50 | Structure (SMILES)
39 | > 20 µM (inactive) | COc1ccc(Cn2c(=O)c3c(n4nnnc24)-c2cc(C)ccc2CC3(C)C)cc1
40 | > 20 µM (inactive) | O=c1c2c(n3nnnc3n1Cc1ccccc1)-c1cc(F)ccc1CC21CCCC1
41 | > 20 µM (inactive) | Cc1ccc2c(c1)-c1c(c(=O)n(Cc3ccccc3)c3nnnn13)C(C)(C)C2
42 | > 20 µM (inactive) | COc1ccc2c(c1)-c1c(c(=O)n(Cc3ccccc3)c3nnnn13)C(C)(C)C2
43 | > 20 µM (inactive) | O=c1c2ccccc2nc2n1C1(CCCCC1)Cc1ccccc1-2
44 | > 20 µM (inactive) | O=c1[nH]c(NCCCO)nc2c1C1(CCCCC1)Cc1ccccc1-2
45 | > 20 µM (inactive) | Cc1ccc2c(c1)-c1c(c(=O)n(Cc3ccc(Cl)cc3)c3nncn13)C1(CCCCC1)C2
46 | > 20 µM (inactive) | O=c1c2c(n3cnnc3n1Cc1ccccc1)-c1ccccc1CC21CCCC1
47 | > 20 µM (inactive) | C=C(C)Cn1c(=O)c2c(n3cnnc13)-c1ccccc1CC21CCCC1
48 | > 20 µM (inactive) | O=c1c2c(n3nnnc3n1-c1ccccc1)-c1ccccc1CC21CCCC1
49 | > 20 µM (inactive) | O=c1c2c(n3nnnc3n1Cc1ccccc1)-c1cc(F)ccc1CC21CCCCC1
50 | > 20 µM (inactive) | COc1ccc2c(c1)-c1c(c(=O)n(Cc3ccc(F)cc3)c3nnnn13)C(C)(C)C2
51 | > 20 µM (inactive) | CC1(C)CC(n2c(=S)[nH]c3c(c2=O)C2(CCCC2)Cc2ccccc2-3)CCO1 (stereo not drawn)
52 | > 20 µM (inactive) | COc1ccc2c(c1)-c1c(c(=O)n(Cc3ccccc3)c3nncn13)C1(CCCC1)C2
53 | > 20 µM (inactive) | c1ccc(OCc2nc3c4c(ncn3n2)-c2ccccc2CC42CCCC2)cc1
54 | > 20 µM (inactive) | O=c1c2c(n3cnnc3n1Cc1ccccc1)-c1ccccc1CC21CCCCC1
55 | > 20 µM (inactive) | O=c1c2c(n3nnnc3n1Cc1ccc(Cl)cc1)-c1ccccc1CC21CCCC1
56 | > 20 µM (inactive) | COc1ccc2c(c1)-c1c(c(=O)n(Cc3ccc(Cl)cc3)c3nnnn13)C(C)(C)C2
57 | > 20 µM (inactive) | Cn1c(=S)[nH]c2c(c1=O)C1(CCCCC1)Cc1ccccc1-2

Row | Structure (SMILES) | IC50
58 | O=c1c2cnc3ncnn3c2ccn1CCc1cnc[nH]1 | > 20 µM (inactive)
